Measurements from ChEMBL document CHEMBL1127591, “Novel prodrugs of alkylating agents derived from 2-fluoro- and 3-fluorobenzoic acids for antibody-directed enzyme prodrug therapy” (J Med Chem, 1994).

How the values were obtained:
[1] = Chemical half-life in percholate at 37 degree was determined; assay type: ADME; conditions: perchlorate solution
In short: (§1)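 Sodium perchlorate (0.1 M) at 37 °C. Hydrolysis was followed to effective completion by titrating the released acid with 0.01 M NaOH under N2 on an automatic titrator held at pH 7.4. Each compound was run at least twice, and t1/2 is the mean of all determinations.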

LS174T [2] = assay: Compound was evaluated for its cytotoxicity without carboxypeptidase G2 in the colorectal cell line LS174T for 1 hour; assay type: functional, cell-based; conditions: Homo sapiens
In short: (§2)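 LS174T cells (2.5 × 10³/well) in DMEM + 10% FCS, 5% CO2, 37 °C. Exposed once for 1 h to six concentrations (1–800 μM), with or without CPG2 (6 units/mL final). Compounds and enzyme were freshly prepared. Cells washed three times, regrown 6 days, then fixed and stained. Viable-cell protein read by sulforhodamine B against untreated controls. Octuplicate wells.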

[3] = Kinetics of potential prodrugs as substrates for carboxypeptidase G2 was determined and reported as first order constant; assay type: ADME
In short: (§3)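 CPG2 cleavage of the benzoylglutamate amide bond in 100 mM Tris/HCl pH 7.3 with 260 μM ZnCl2 at 37 °C in a thermostated spectrophotometer. Absorbance fall was read at the wavelength of maximal prodrug–parent difference, chosen from 240–400 nm scans. Substrate 0.1–100 μM, CPG2 (0.01–1.0 unit) held constant per run. Michaelis–Menten fit. Duplicates.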

[4] = Kinetics of potential prodrugs as substrates for carboxypeptidase G2 was determined and reported as apparent second order constant; assay type: ADME; in short: as §3
LS174T [5] = assay: Compound was evaluated for its cytotoxicity with carboxypeptidase G2 in the colorectal cell line LS174T for 1 hour; assay type: functional, cell-based; conditions: Homo sapiens; in short: as §2
[6] = Kinetics of potential prodrugs as substrates for carboxypeptidase G2 was determined and reported as Michaelis-Menten constant; assay type: ADME; in short: as §3
[7] = Chemical half-life in percholate at 37 degree Centigrade; assay type: ADME; conditions: perchlorate solution; in short: as §1

CS(=O)(=O)OCCN(CCCl)c1ccc(C(=O)O)cc1
half-life [1]: 0.967 h | IC50 (LS174T [2]): 185 µM

CS(=O)(=O)OCCN(CCCl)c1ccc(C(=O)N[C@@H](CCC(=O)O)C(=O)O)cc1
half-life [1]: 16.4 h | k cat [3]: 583 s⁻¹ | k cat/Km [4]: 1.71e+08 M⁻¹ s⁻¹ | IC50 (LS174T [5]): 200 µM | Km [6]: 3.4 µM

CS(=O)(=O)OCCN(CCCl)c1ccc(C(=O)N[C@@H](CCC(=O)O)C(=O)O)c(F)c1
k cat [3]: 213 s⁻¹ | k cat/Km [4]: 1.9e+07 M⁻¹ s⁻¹ | Km [6]: 11 µM

O=C(O)CC[C@H](NC(=O)c1ccc(N(CCCl)CCCl)cc1)C(=O)O
half-life [1]: 19.3 h

CS(=O)(=O)OCCN(CCOS(C)(=O)=O)c1ccc(C(=O)N[C@@H](CCC(=O)O)C(=O)O)cc1
half-life [7]: 0.7 h

CS(=O)(=O)OCCN(CCCl)c1ccc(C(=O)N[C@@H](CCC(=O)O)C(=O)O)cc1F
half-life [1]: 2.03 h | k cat [3]: 614 s⁻¹ | k cat/Km [4]: 1.02e+08 M⁻¹ s⁻¹ | Km [6]: 6 µM

O=C(O)CC[C@H](NC(=O)c1ccc(N(CCCl)CCCl)cc1F)C(=O)O
k cat [3]: 462 s⁻¹ | k cat/Km [4]: 3.1e+07 M⁻¹ s⁻¹ | IC50 (LS174T [5]): > 800 µM | IC50 (LS174T [2]): > 800 µM | Km [6]: 15 µM

CS(=O)(=O)OCCN(CCCl)c1ccc(C(=O)O)c(F)c1
half-life [1]: 3.2 h | IC50 (LS174T [2]): > 800 µM

CS(=O)(=O)OCCN(CCCl)c1ccc(C(=O)O)cc1F
half-life [1]: 0.04 h | IC50 (LS174T [2]): 280 µM

CS(=O)(=O)OCCN(CCOS(C)(=O)=O)c1ccc(C(=O)O)cc1F
half-life [1]: 0.0317 h | IC50 (LS174T [2]): 480 µM

O=C(O)CC[C@H](NC(=O)c1ccc(N(CCCl)CCCl)c(F)c1)C(=O)O
half-life [1]: 2.45 h | k cat [3]: 1028 s⁻¹ | k cat/Km [4]: 1.03e+08 M⁻¹ s⁻¹ | IC50 (LS174T [5]): 390 µM | IC50 (LS174T [2]): > 800 µM | Km [6]: 10 µM

CS(=O)(=O)OCCN(CCOS(C)(=O)=O)c1ccc(C(=O)N[C@@H](CCC(=O)O)C(=O)O)cc1F
half-life [1]: 0.15 h | k cat [3]: 565 s⁻¹ | k cat/Km [4]: 3.3e+07 M⁻¹ s⁻¹ | Km [6]: 17 µM
